{
  "source": "ChEMBL document CHEMBL4011598",
  "about": "“Sulfonamides as Selective NaV1.7 Inhibitors: Optimizing Potency and Pharmacokinetics While Mitigating Metabolic Liabilities” (J Med Chem, 2017)",
  "key": {"[1]": {"tested_on": "Rattus norvegicus", "test": "Unbound clearance in rat at 0.5 mg/kg, iv", "format": "ADME, organism-based", "details": "in vivo", "outline": "(§1)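 Male rats given a single 0.5 mg/kg iv dose in DMSO. Unbound clearance (CLu) is total clearance divided by fu, the unbound fraction in plasma.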"}, "[2]": {"molecular_target": "Sodium channel protein type 8 subunit alpha (Homo sapiens, UniProt Q9UQD0)", "sequence (Q9UQD0 whole entry)": "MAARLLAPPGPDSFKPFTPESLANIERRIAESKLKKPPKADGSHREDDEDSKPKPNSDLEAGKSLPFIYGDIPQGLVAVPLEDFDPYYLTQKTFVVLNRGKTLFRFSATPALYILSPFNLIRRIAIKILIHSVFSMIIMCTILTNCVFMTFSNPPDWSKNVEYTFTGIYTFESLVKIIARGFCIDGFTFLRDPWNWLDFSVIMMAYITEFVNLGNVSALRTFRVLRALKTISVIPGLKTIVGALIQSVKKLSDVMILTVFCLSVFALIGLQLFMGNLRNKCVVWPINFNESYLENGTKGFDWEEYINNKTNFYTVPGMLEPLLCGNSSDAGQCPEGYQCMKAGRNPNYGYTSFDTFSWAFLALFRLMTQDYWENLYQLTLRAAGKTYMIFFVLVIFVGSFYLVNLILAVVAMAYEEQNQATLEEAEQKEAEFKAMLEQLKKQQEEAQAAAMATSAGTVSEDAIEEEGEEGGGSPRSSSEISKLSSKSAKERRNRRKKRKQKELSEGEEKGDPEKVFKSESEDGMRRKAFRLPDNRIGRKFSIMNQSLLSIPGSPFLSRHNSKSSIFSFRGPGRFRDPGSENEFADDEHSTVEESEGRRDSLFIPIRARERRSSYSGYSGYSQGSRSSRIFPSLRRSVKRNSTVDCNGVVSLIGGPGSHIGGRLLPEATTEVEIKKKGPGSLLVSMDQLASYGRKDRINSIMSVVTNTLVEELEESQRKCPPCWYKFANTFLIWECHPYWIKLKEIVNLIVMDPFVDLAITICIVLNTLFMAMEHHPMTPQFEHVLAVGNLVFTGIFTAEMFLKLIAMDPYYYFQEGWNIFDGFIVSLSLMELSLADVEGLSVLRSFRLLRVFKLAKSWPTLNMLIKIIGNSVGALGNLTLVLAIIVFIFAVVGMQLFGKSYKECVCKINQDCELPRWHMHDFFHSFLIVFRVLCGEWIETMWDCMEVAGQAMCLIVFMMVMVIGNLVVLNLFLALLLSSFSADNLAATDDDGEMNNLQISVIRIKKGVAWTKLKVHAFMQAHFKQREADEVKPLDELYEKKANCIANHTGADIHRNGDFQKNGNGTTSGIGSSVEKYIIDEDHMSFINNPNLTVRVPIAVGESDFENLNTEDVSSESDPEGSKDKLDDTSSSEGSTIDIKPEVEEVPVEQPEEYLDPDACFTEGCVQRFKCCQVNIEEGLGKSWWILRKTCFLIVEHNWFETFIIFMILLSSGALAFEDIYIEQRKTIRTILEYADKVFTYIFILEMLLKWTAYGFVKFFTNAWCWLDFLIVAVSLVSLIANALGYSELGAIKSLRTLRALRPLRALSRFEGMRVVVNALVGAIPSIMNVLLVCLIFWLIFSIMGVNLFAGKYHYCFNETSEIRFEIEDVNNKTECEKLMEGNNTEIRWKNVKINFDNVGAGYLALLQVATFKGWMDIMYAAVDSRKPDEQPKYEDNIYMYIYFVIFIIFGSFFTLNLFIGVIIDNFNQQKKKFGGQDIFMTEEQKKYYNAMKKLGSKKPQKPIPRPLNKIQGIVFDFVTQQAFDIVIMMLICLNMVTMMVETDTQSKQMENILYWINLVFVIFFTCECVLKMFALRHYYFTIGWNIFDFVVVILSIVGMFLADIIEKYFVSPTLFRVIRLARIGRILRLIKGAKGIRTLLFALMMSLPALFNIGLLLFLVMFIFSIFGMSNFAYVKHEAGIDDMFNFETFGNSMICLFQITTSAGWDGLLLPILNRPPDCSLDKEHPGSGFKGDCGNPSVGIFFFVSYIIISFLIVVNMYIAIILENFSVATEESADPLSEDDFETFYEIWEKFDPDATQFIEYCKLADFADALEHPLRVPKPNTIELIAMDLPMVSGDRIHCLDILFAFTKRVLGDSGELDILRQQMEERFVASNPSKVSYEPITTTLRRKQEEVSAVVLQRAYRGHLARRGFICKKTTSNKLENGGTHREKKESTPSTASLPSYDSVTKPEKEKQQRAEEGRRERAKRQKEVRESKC", "test": "Inhibition of human Nav1.6 expressed in HEK293 cells assessed as reduction in peak inward current by ionworks quattro electrophysiology assay", "format": "cell-based"}, "[3]": {"test": "Intrinsic clearance in human liver microsomes at 1 uM after 1 to 40 mins in presence of NADPH by LC-MS/MS analysis", "format": "ADME, microsome", "details": "read-out: CLH"}, "[4]": {"test": "Total clearance in rat at 0.5 mg/kg, iv", "format": "ADME, organism-based", "details": "in vivo", "outline": "as §1"}, "[5]": {"test": "Volume of distribution at steady state in dog at 0.25 mg/kg, iv", "format": "ADME, organism-based, Canis lupus familiaris", "details": "in vivo, read-out: Vdss", "outline": "(§2)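 Male dogs received a single 0.25 mg/kg iv dose in DMSO. Unbound clearance (CLu) is total clearance divided by fu, the unbound fraction in plasma.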"}, "[6]": {"test": "Half life in dog at 0.25 mg/kg, iv", "format": "ADME, organism-based, Canis lupus familiaris", "details": "in vivo", "outline": "as §2"}, "[7]": {"test": "AUC in rat at 10 mg/kg, po", "format": "ADME, organism-based", "details": "in vivo"}, "[8]": {"test": "AUC in dog at 2 mg/kg, po", "format": "ADME, organism-based, Canis lupus familiaris", "details": "in vivo"}, "[9]": {"test": "Oral bioavailability in dog at 2 mg/kg", "format": "ADME, organism-based, Canis lupus familiaris", "details": "in vivo"}, "[10]": {"test": "Unbound fraction in dog plasma at 5 uM by LC-MS/MS method", "format": "ADME, cell-free, Canis lupus familiaris"}, "[11]": {"test": "Aqueous solubility of the compound in PBS after 48 hrs by shake flask method", "format": "physicochemical"}, "[12]": {"tested_on": "Mus musculus", "test": "Toxicity in naive C57Bl/6 mouse assessed as effect on basic locomotor movement at 30 to 300 mg/kg, po measured after 4 hrs for 60 mins by open field test", "format": "organism-based", "details": "in vivo"}, "[13]": {"test": "Tmax in rat at 10 mg/kg, po", "format": "ADME, organism-based", "details": "in vivo"}, "[14]": {"tested_on": "Plasma", "test": "Total plasma concentration in C57Bl/6 mouse at 100 mg/kg, po", "format": "ADME, organism-based", "details": "in vivo"}, "[15]": {"tested_on": "Plasma", "test": "Unbound plasma concentration in C57Bl/6 mouse at 100 mg/kg, po", "format": "ADME, organism-based", "details": "in vivo"}, "[16]": {"molecular_target": "Sodium channel protein type 9 subunit alpha (Rattus norvegicus, UniProt O08562)", "sequence (O08562 whole entry)": "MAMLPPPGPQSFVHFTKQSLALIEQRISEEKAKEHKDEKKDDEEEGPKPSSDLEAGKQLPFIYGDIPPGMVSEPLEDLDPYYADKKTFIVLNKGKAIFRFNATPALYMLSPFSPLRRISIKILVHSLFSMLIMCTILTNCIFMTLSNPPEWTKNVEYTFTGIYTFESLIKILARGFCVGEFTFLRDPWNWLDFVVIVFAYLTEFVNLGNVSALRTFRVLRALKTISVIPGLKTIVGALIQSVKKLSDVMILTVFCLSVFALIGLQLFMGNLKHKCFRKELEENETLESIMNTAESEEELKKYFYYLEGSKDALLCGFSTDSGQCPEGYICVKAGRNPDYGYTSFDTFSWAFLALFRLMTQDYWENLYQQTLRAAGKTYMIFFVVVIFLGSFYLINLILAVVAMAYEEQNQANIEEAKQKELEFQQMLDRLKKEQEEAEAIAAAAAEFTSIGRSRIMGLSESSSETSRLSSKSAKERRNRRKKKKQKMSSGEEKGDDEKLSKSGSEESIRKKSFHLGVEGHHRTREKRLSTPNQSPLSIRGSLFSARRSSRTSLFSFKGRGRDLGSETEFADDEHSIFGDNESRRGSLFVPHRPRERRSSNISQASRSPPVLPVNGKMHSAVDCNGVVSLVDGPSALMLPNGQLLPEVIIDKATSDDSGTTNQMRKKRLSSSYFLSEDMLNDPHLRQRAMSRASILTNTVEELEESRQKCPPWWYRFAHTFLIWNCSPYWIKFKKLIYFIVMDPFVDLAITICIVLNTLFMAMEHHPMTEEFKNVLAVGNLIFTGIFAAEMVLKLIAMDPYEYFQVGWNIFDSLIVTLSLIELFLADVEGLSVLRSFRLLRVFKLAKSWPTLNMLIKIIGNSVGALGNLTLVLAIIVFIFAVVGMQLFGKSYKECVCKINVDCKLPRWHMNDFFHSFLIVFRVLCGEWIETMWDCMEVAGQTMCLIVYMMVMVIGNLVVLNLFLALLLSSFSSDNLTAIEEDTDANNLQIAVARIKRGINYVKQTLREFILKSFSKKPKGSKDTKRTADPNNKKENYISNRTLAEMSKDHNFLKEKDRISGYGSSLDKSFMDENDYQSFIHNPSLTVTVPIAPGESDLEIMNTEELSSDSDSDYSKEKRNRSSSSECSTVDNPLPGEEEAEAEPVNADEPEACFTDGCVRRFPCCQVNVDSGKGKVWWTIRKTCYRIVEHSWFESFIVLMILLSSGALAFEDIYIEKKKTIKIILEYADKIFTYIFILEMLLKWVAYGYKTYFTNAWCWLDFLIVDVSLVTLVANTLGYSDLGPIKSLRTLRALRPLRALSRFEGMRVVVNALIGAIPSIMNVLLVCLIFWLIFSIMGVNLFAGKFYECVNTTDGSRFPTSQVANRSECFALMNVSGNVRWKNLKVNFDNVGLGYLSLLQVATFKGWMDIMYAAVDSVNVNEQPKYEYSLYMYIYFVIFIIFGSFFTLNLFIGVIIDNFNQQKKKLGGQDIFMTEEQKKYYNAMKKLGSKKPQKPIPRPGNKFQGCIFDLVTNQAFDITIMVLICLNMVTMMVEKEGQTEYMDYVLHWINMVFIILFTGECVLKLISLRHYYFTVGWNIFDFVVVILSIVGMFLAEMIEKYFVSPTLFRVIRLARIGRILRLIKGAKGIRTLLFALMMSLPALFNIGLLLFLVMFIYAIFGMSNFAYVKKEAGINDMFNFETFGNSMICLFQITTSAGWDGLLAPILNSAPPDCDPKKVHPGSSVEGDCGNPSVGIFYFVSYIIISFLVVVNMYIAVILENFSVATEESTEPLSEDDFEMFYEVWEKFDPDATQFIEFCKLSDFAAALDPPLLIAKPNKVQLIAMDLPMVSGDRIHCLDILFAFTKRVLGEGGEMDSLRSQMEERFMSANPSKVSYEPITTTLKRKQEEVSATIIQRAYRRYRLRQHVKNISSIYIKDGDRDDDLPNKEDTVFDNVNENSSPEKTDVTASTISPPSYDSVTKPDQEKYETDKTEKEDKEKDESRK", "test": "Inhibition of rat Nav1.7 expressed in HEK293T cells incubated for 3 to 5 mins at -125 mV holding potential by electrophysiology assay", "format": "cell-based"}},
  "data": [
    {"compound": "COc1cc(-c2cccc(C(F)(F)F)c2)c(F)cc1-c1nccc2cc(S(=O)(=O)Nc3ccon3)ccc12", "values": [
      {"measurement": "CL free", "setting": "[1]", "value": 433, "unit": "mL/min/kg"},
      {"measurement": "IC50", "setting": "[2]", "value": 16, "unit": "µM"},
      {"measurement": "microsomal CLint at 1 µM", "setting": "[3]", "value": "< 14", "unit": "µL/min/mg"},
      {"measurement": "clearance", "setting": "[4]", "value": 3.83, "unit": "mL/min/kg"},
      {"measurement": "Vd", "setting": "[5]", "value": 0.56, "unit": "L/kg"},
      {"measurement": "half-life", "setting": "[6]", "value": 20, "unit": "h"},
      {"measurement": "AUC", "setting": "[7]", "value": 44.2, "unit": "µM·h"},
      {"measurement": "AUC", "setting": "[8]", "value": 101, "unit": "µM·h"},
      {"measurement": "bioavailability", "setting": "[9]", "value": 63, "unit": "%"},
      {"measurement": "fraction unbound at 5 µM", "setting": "[10]", "value": 0.0066},
      {"measurement": "solubility thermodynamic at 48 h", "setting": "[11]", "value": 432, "unit": "µM"},
      {"measurement": "Activity", "setting": "[12]", "value": "Non-Toxic"},
      {"measurement": "Tmax", "setting": "[13]", "value": 6, "unit": "h"},
      {"measurement": "concentration", "setting": "[14]", "value": 106, "unit": "µM"},
      {"measurement": "Cp(f)", "setting": "[15]", "value": 1.23, "unit": "µM"},
      {"measurement": "IC50", "setting": "[16]", "value": 4, "unit": "µM"}
    ]}
  ]
}
